Results from ChEMBL document CHEMBL2417362, “Truncation of the peptide sequence in bifunctional ligands with mu and delta opioid receptor agonist and neurokinin 1 receptor antagonist activities” (Bioorg Med Chem Lett, 2013).
Calls of active or inactive are those of the source. No cut-off for these calls is given here. Non-standard residues stand in square brackets, D forms with d. Residues, ends and D or L forms follow the SMILES beside them. *: point of attachment. OBzl(3,5-(CF3)2) = FC(F)(F)c1cc(CO*)cc(C(F)(F)F)c1

How the values were obtained:
[1] = biological target: Substance-P receptor (Cavia porcellus) (UniProt P30547); experiment: Antagonist activity at NK1 receptor in guinea pig ileum assessed as inhibition of substance P-induced muscle contraction; type: tissue-based
Substance-P receptor (Cavia porcellus), sequence (P30547 whole entry): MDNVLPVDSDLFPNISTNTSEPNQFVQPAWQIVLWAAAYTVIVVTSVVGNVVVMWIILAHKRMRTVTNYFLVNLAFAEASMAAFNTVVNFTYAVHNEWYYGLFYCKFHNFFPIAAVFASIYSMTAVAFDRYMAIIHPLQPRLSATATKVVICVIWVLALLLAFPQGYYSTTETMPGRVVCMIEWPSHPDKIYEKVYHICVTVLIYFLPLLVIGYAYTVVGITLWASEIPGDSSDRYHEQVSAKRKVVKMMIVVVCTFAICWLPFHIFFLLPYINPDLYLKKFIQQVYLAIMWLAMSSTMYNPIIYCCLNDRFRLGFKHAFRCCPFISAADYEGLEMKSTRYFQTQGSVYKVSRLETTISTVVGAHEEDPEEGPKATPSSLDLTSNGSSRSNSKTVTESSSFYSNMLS

Rattus norvegicus [2] = experiment: Antiallodynic activity in intrathecally dosed spinal nerve ligated Sprague-Dawley rat assessed as attenuation of SNL-induced tactile allodynia; type: functional, organism-based
How it was run: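 Spinal nerve ligated rats given intrathecal doses, expressed as µg/5 µL, with 10% DMSO/water as vehicle; tactile allodynia measured by von Frey and compared with vehicle over time.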

Rattus norvegicus [3] = experiment: Antinociceptive activity in Sprague-Dawley rat assessed as […] at 10 ug/5 uL administered intrathecally; type: functional, organism-based
How it was run: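 Non-injured rats given intrathecal 10 µg/5 µL in 10% DMSO/90% distilled water; hind paw withdrawal latency to radiant heat (Hargreaves) read 15 min after injection and compared with vehicle.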

Rattus norvegicus [4] = experiment: Antiallodynic activity in po dosed spinal nerve ligated Sprague-Dawley rat assessed as attenuation of SNL-induced tactile allodynia; type: functional, organism-based
How it was run: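 Spinal nerve ligated rats dosed orally; tactile (von Frey) and thermal hypersensitivity compared with vehicle.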

[5] = biological target: Mu-type opioid receptor (Cavia porcellus) (UniProt P97266); experiment: Agonist activity at mu opioid receptor in guinea pig ileum assessed as inhibition of electrically-stimulated muscle contraction at 1 uM; type: tissue-based
Mu-type opioid receptor (Cavia porcellus), sequence (P97266 whole entry): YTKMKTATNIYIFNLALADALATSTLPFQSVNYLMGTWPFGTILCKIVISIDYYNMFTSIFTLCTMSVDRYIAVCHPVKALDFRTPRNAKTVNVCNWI

Substance-P receptor = Substance-P receptor (Homo sapiens, UniProt P25103); experiment: Displacement of [3H]substance P from human NK1 receptor expressed in CHO cells; type: cell-based
Substance-P receptor, sequence (P25103 whole entry): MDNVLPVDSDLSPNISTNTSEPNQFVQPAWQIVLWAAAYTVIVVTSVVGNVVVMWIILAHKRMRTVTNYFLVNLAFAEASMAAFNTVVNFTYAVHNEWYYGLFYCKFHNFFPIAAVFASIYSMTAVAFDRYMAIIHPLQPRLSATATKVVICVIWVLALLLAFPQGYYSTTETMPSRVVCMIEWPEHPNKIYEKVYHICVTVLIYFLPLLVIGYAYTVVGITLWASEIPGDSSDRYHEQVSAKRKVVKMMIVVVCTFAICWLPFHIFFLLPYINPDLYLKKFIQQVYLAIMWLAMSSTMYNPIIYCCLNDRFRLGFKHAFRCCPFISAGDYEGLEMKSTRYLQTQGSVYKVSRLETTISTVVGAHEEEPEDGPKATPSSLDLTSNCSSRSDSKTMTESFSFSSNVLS

| Compound | Ke [1] | other results |
| --- | --- | --- |
| C[C@@H](NC(=O)[C@@H](N)Cc1ccc(O)cc1)C(=O)NCC(=O)N[C@@H](Cc1ccccc1)C(=O)NCC(=O)N[C@@H](Cc1c[nH]c2ccccc12)C(=O)OCc1cc(C(F)(F)F)cc(C(F)(F)F)c1 (H-Y[dA]GFGW-{OBzl(3,5-(CF3)2)}) | 59 nM | Activity (Rattus norvegicus [2]): Dose-dependent effect; Activity (Rattus norvegicus [3]): Active; Activity (Rattus norvegicus [4]): inactive |
| C[C@@H](NC(=O)[C@@H](N)Cc1ccc(O)cc1)C(=O)NCC(=O)N[C@@H](Cc1ccccc1)C(=O)N1CCCC1C(=O)N[C@@H](Cc1c[nH]c2ccccc12)C(=O)OCc1cc(C(F)(F)F)cc(C(F)(F)F)c1 (single isomer, unassigned) | 1.8 nM |  |
| CSCC[C@H](NC(=O)[C@H](Cc1ccccc1)NC(=O)CNC(=O)[C@@H](C)NC(=O)[C@@H](N)Cc1ccc(O)cc1)C(=O)N[C@@H](C)C(=O)N[C@@H](CC(C)C)C(=O)N[C@@H](Cc1c[nH]c2ccccc12)C(=O)OCc1cc(C(F)(F)F)cc(C(F)(F)F)c1 (H-Y[dA]GFMALW-{OBzl(3,5-(CF3)2)}) | 380 nM |  |
| CSCC[C@H](NC(=O)[C@H](Cc1ccccc1)NC(=O)CNC(=O)[C@@H](C)NC(=O)[C@@H](N)Cc1ccc(O)cc1)C(=O)NC1(C(=O)N[C@@H](CC(C)C)C(=O)N[C@@H](Cc2c[nH]c3ccccc23)C(=O)OCc2cc(C(F)(F)F)cc(C(F)(F)F)c2)CCCC1 | 2 nM |  |
| CSCC[C@H](NC(=O)[C@H](Cc1ccccc1)NC(=O)CNC(=O)[C@@H](C)NC(=O)[C@@H](N)Cc1ccc(O)cc1)C(=O)N1CCC[C@@H]1C(=O)N[C@@H](CC(C)C)C(=O)N[C@@H](Cc1c[nH]c2ccccc12)C(=O)OCc1cc(C(F)(F)F)cc(C(F)(F)F)c1 | 29 nM | inhibition [5]: 25% |
| CC(C)C[C@H](NC(=O)[C@H](Cc1ccccc1)NC(=O)CNC(=O)[C@@H](C)NC(=O)[C@@H](N)Cc1ccc(O)cc1)C(=O)N[C@@H](Cc1c[nH]c2ccccc12)C(=O)OCc1cc(C(F)(F)F)cc(C(F)(F)F)c1 (H-Y[dA]GFLW-{OBzl(3,5-(CF3)2)}) | 2 nM |  |
| CSCC[C@H](NC(=O)[C@H](Cc1ccccc1)NC(=O)CNC(=O)[C@@H](C)NC(=O)[C@@H](N)Cc1ccc(O)cc1)C(=O)NC(C)(C)C(=O)N[C@@H](CC(C)C)C(=O)N[C@@H](Cc1c[nH]c2ccccc12)C(=O)OCc1cc(C(F)(F)F)cc(C(F)(F)F)c1 | 12 nM | Ki (Substance-P receptor): 120 pM |
